# Screening results deposited in PubChem by several laboratories.
# STAT3 activator: activators of IL-6 induced STAT3 signaling | U3A cells, IL-6 STAT3-luciferase reporter, luminescence; 100% = signal with IL-6 EC80 alone | activation (% of control), % at 5.6 µM | hit rate 0.91% among 190,000 | AID 871;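 active = activation above the screen-wide mean of compound activation plus 3 SD, cut at about 130% in these data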;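 also: 0% = background luminescence of wells with medium and substrate only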
#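 Material: human U3A cells carrying STAT3-luciferase construct. Measured by: reporter luminescence signal. Timing: compound 1 h, then IL-6 6 h at 37 °C.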
# STAT3 inh: inhibitors of IL-6 induced STAT3 signaling; U3A cells, IL-6 STAT3-luciferase reporter, luminescence; host cell line lacks STAT1; inhibition, % at 5.5 µM; hit rate 0.89% among 190,000; AID 862;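 active = inhibition above the mean inhibition across all screened compounds plus 3 SD, cut at about 44% in these data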;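 also: 0% = DMSO only wells and 100% = 100 µM nifuroxazide control wells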
# APP 5'UTR act: APP 5'UTR luciferase reporter activation | activation, % at 2 µM | hit rate 1% among 190,000 | SH-SY5Y APP 5'UTR luciferase reporter, luminescence; zero percent = DMSO vehicle wells | AID 1276;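 active = activation above a set limit, based on mean plus 3 SD of controls, cut at about 140% in these data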
# NF-kB expr up: raises NF-kB expression in human neuronal cells; fold change at 12.5 µM; hit rate 1.6% among 190,000; AID 1239; NF-kB reporter expression; hits give high values; in the data active = fold change above about 3.3
# STAT1 activator: STAT1 signaling activation | NIH 3T3 STAT1-luciferase reporter, IFN-gamma, luminescence; 100% = IFN-gamma alone, no compound | activation (% of control), % at 5.5 µM | hit rate 2.6% among 200,000;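 active = activation above the screen-wide mean activation plus 3 SD, cut at about 130% in these data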;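 also: raw ratio to IFN-gamma control signal so 100% means no change and 0% no light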
# STAT1 blocker: STAT1 signaling inhibition; hit rate 0.35% among 200,000; NIH 3T3 STAT1-luciferase reporter, IFN-gamma, luminescence; inhibition, % at 5.5 µM; AID 920;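 active = inhibition above a set limit, the mean inhibition across all tested compounds plus 3 SD, cut at about 34% in these data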;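 also: 0% = IFN-gamma with DMSO and 100% = IFN-gamma with 300 µM nifuroxazide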
# * = called active by the depositor; . = not tested or not shown. This is a sample that favours compounds with a hit; in the whole collection about 4.9% have one here.
SMILES,STAT3 activator,STAT3 inh,APP 5'UTR act,NF-kB expr up,STAT1 activator,STAT1 blocker
CCCCC(=O)NC(=S)Nc1ccc(S(=O)(=O)N2CCCC2)cc1,102,0,0,0.92,103,-3
CCOc1ccc(-c2ccc(SC)nn2)cc1,14,110*,77,2,25,81*
Oc1ccccc1/C=N/n1cnn(Cc2ccccc2Cl)c1=S,99,-2,1,1.3,107,-8
CC(/C=N/N1CCN(c2ccccc2)CC1)=C\c1ccco1,92,13,80,3.6*,138*,-41
O=C(c1ccc(Cl)cc1)c1coc2ccc(O)cc12,101,1,129,8.8*,107,-8
O=C(NCCc1ccccc1)c1cc(-c2ccco2)on1,103,-4,117,5.8*,132*,-35
Cc1cc(C)n2nc(-c3ccsc3-n3c(C)ccc3C)cc2n1,96,15,6,1,103,-3
CC1=NN(c2ccccc2)C(=O)C1N=Nc1ccc(N)cc1 (configuration not stated),97,8,-25,0.64,98,2
CC(=O)c1cccc(NC(=S)NC(=O)c2ccccc2)c1,93,8,71,3.8*,133*,-37
O=C(/C=C/c1c(F)cccc1Cl)Nc1ccncc1,102,-4,60,2.4,116,-16
Cc1csc(=NC(=O)c2ccccc2)n1C,92,14,102,3.6*,127,-29
C/C(=N\Nc1ncc(Cl)cc1Cl)c1ccc(OC(F)F)cc1,97,6,60,4.5*,122,-24
COc1ccc(N2CCN(S(=O)(=O)c3cc(C)ccc3OC)CC2)cc1,103,3,-6,.,90,11
CCOC(=O)N1CCN(c2cc(NCCC(=O)O)c3c4c(onc24)-c2ccccc2C3=O)CC1,104,2,7,0.59,104,-5
O=C(c1cc(COc2ccc3ncccc3c2)on1)N1CCC(O)CC1,83,23,4,1.5,88,12
Cc1cc(Br)ccc1OCC(=O)N1CCCCCC1,106,-6,12,1.1,94,6
O=C(O)CCc1ccc(-c2ccc(Cl)cc2)n1NC(=O)c1ccc(O)cc1,95,13,12,1.1,99,-1
O=C(CCC(=O)c1cccs1)c1cccs1,88,18,131,5.2*,130*,-33
COc1ccccc1CNC(=O)CSc1ccc(-c2cccc([N+](=O)[O-])c2)nn1,90,16,4,0.87,88,10
Cc1cccc(CN(C(=S)Nc2c(C)cccc2C)c2cccnc2)c1,97,6,19,1.1,101,-2
O=C(O)C1C2C=CC3(CN(Cc4ccncc4)C(=O)C13)O2 (configuration not stated),91,17,-9,1,97,4
C/C(=N\NC(=O)c1nn(C)c(C)c1Br)c1cccc(NC(=O)c2ccoc2C)c1,84,22,59,1.5,150*,-57
COc1ccc(/C=C/C(=O)N2CCCc3ccccc32)cc1,98,2,-3,1.2,110,-11
CCC(=O)Nc1nc2ccc(S(C)(=O)=O)cc2s1,121,-21,-10,1.6,131*,-33
Cc1nc(-c2ccccc2)sc1-c1ccn[nH]1,81,29,164*,1.2,122,-25
SMILES,STAT3 activator,STAT3 inh,APP 5'UTR act,NF-kB expr up,STAT1 activator,STAT1 blocker
O=C(COc1ncnc2ccccc12)NCC1CCCO1 (configuration not stated),97,6,-10,1.1,93,7
CCc1nnc2c3cnn(-c4ccccc4)c3ncn12,87,19,0,1.5,133*,-35
N=C1N(/N=C/c2ccccc2)C(=Nc2ccccc2)C(=S)N1c1ccccc1,98,5,20,2.3,132*,-39
COc1ccc(OC)c(-c2csc(NC(=O)C3COc4ccccc4O3)n2)c1 (configuration not stated),88,20,4,1.4,97,2
Cn1c(CC2C(=O)Nc3ccc(Br)cc32)nc2ccccc2c1=O (configuration not stated),133*,-36,-17,0.67,87,14
CCOC(=O)Cc1csc(NC(=O)/C=C/c2ccc(OC)cc2)n1,75,36,48,0.93,90,11
CCOC(=O)N1CCN(C(=O)CNC2CCCCCCC2)CC1,100,0,8,1.1,94,7
Cc1cc(SCC(=O)Nc2cccc(S(N)(=O)=O)c2)c(C)cc1Br,96,10,-2,1.1,90,12
O=S(=O)(Nc1nc2c(s1)CCCC2)c1ccc(Br)cc1,99,4,2,0.76,102,-2
Cn1c(CN2CCCC2)nc2cc(NC(=O)c3ccc(Cl)cc3)ccc21,89,22,38,1.3,146*,-52
CCCNC(=O)c1ccccc1NC(=O)c1ccc(CSc2ccccc2)cc1,115,-12,0,0.67,97,4
CSCCC(NS(=O)(=O)c1ccc(C)c(C(=O)O)c1)C(=O)O (configuration not stated),99,3,18,1.3,106,-9
CCCOC(=O)c1ccc(Oc2coc3c(CN(CC)CC)c(O)ccc3c2=O)cc1,100,3,-2,1.1,92,9
Cc1cc(C(=O)Cn2nc(C(=O)O)c3ccccc3c2=O)c(C)n1CC(F)(F)F,111,-11,-8,1.6,142*,-44
CCOCC(=O)Nc1cc(C(=O)NCCc2ccccc2)ccc1Cl,100,3,65,1.7,130*,-35
COCc1nc2sc3c(c2c(=O)[nH]1)CCCC3,92,8,-8,1.5,102,-2
COc1ccc(Cn2c(=O)c3cccnc3n(Cc3ccc([N+](=O)[O-])cc3)c2=O)cc1,116,-17,-9,1.1,99,1
CCc1cccc2c(C(=O)COC(=O)c3ccccc3)c[nH]c12,112,-12,38,3.2,143*,-48
O=C1OC(c2cccc([N+](=O)[O-])c2)C2(CCCC2)C(=O)C12CCCCC2 (configuration not stated),101,2,-6,1,92,9
COC(=O)c1sc(NC(=O)c2oc3ccccc3c2C)nc1C,128,-30,27,2.5,144*,-48
O=C(Nc1ccccc1)N1CC=C(c2ccc(F)cc2)CC1,88,17,94,1.5,142*,-50
Cn1c(SCc2ccc(F)cc2)nnc1-c1ccccn1,101,4,71,2.3,140*,-44
CN1CCN(Cc2cc(COCc3ccccc3)c3cccnc3c2O)CC1,96,8,-72,5.3*,107,-8
